Screening results as filed in PubChem BioAssay.
This is a sample that favours compounds with a hit; in the whole collection about 3.8% have one here.
Kir21 inh: inhibitors of mouse Kir2.1 inward-rectifier potassium channel | HEK293-Kir2.1, FluxOR thallium flux fluorescence; active compounds read low | hit rate 0.85% among 310,000 | P35561 | B-score at 10 µM;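 active means fluorescence ratio B-score at or below minus 3 SD of library scores, with starting-brightness B-score within 2 SD, cut at about -4.2 in these data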;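 further: channel flux triggered by added potassium and thallium sulfate stimulus; B-score of peak minus minimum fluorescence over baseline after thallium stimulus; more negative B-score means stronger Kir2.1 block with less thallium influx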
KCNQ1 act: human KCNQ1 channel potentiation or activation; P51787; CHO-K1 KCNQ1, thallium flux FluxOR fluorescence; active compounds read high; B-score at 10 µM; hit rate 0.35% among 310,000; AID 2648;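 active means fluorescence ratio B-score, a plate-corrected score, at least three library SD, with initial intensity B-score within 5 SD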
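Test system: CHO-K1 cells stably expressing KCNQ1 / Medium: assay buffer / Also added: depolarizing K+/Tl+ stimulus, K2SO4 and Tl2SO4 each 12.5 mM in 5x stock / Incubation: 90 min dye loading and 20 min compound exposure, both at room temperature / Signal: thallium influx via FluxOR fluorescence, kinetic imaging / Evaluation: B score of baseline-normalized fluorescence ratio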
KCNK3 inh: human KCNK3 channel inhibition, primary screen. hit rate 0.84% among 340,000. B-score at 10 µM. CHO-KCNK3 thallium flux, FluxOR fluorescence; active compounds read low. O14649;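 active means B-score under library mean minus 4 SD, starting fluorescence ratio at most library mean plus 5 SD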;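 further: more negative B-score means stronger inhibition of thallium flux through KCNK3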
Target sequence (O14649 whole entry, looked up): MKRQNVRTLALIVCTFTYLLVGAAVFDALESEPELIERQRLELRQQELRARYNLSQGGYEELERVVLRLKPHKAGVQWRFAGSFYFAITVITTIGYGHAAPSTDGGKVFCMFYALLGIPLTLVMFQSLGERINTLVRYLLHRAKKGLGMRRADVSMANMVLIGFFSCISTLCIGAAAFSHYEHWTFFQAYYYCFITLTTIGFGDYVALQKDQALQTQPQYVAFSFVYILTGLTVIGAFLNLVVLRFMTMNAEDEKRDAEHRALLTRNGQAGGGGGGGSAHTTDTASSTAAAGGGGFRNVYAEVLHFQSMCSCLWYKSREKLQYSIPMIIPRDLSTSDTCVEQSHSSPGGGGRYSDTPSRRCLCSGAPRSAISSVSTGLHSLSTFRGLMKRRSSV
KCNK9 inh: human KCNK9 channel inhibition; Q9NPC2; hit rate 1.2% among 310,000; HEK293 KCNK9, FluxOR thallium flux fluorescence; active compounds read low; B-score at 10 µM;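 active means ratio B-score over 3 SD below the library mean, with starting fluorescence within 5 SD of its mean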;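 further: negative B-score means less thallium flux so channel inhibition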
hERG rescue: compounds protecting human hERG from proarrhythmic drug block. activation (rescue from dofetilide block), less the hit threshold, % at 10 µM. Q12809. CHO-hERG, FluxOR thallium flux, dofetilide IC70 present. hit rate 0.51% among 310,000;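 active means activation above the mean of controls blocked by dofetilide plus 5 SD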;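 further: thallium influx through hERG after potassium depolarization seen as dye fluorescence rise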
KCNQ1 inh: blocks the human KCNQ1 potassium channel. CHO-K1 KCNQ1, FluxOR thallium flux fluorescence; active compounds read high. B-score at 10 µM. hit rate 1.3% among 310,000. P51787;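 active means compounds whose thallium flux B-score, printed positive for inhibition, exceeds three library SD while starting fluorescence stays within three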;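 further: channel opened by potassium depolarization with thallium stimulus after 20 min compound exposure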
Of the large screens only hits and unclear results are named; the others gave an inactive call.

Cc1nn(C)c(C(=O)N/N=C/c2ccc(-c3ccccc3)cc2)c1Cl	none
Cc1[nH]n(-c2ccccc2)c(=O)c1N=Nc1ccccc1	none
COc1ccc(S(=O)(=O)Nc2c(C)nc3nc[nH]n3c2=O)cc1	none
O=C(Nc1cccnc1)c1ccc(COc2cc(Cl)ccc2Cl)o1	hERG rescue 26
CN(C)CCc1cc2c(c3c1ccc1ccccc13)OCO2	Kir21 inh -11
Cn1c(C(=O)N2CCCC(C(=O)NCCN3CCOCC3)C2)cc2sccc21 (centres undefined)	hERG rescue 7.3
CCOc1ccc(NC(=O)CN(C)C(=O)c2cn(-c3ccc(F)cc3)nc2-c2cccc(OC)c2)cc1OCC	KCNQ1 inh 7
COc1ccc(C2CC3(CC(C)(C)NC(SC)=N3)Oc3cc(O)cc(C)c32)cc1 (centres undefined)	Kir21 inh -5.32
Cc1cccc(S(=O)(=O)c2c(N)n(Cc3ccco3)c3nc4ccccc4nc23)c1	KCNQ1 inh 6
Cc1cccc(CSC(Nc2ccc(F)cc2)=C(C#N)C#N)c1	Kir21 inh -4.5, KCNQ1 inh 8
CCCCC1(Cc2cccc([N+](=O)[O-])c2)C(=O)N(c2ccccc2)N(c2ccccc2)C1=O	KCNQ1 inh 6
COCCNC(=O)/C(C#N)=C/c1c(N2CCCCCC2)nc2ccccn2c1=O	none
CCOC(=O)c1ccc(OCCOc2cccc(C)c2)cc1	none
CCCc1cc(=O)[nH]c(SCC(=O)c2cc(C)n(C3CC3)c2C)n1	Kir21 inh -4.49
Cc1ccc(O)c(C(=O)CC(=O)c2ccc(Cl)cc2)c1	hERG rescue 5.7
CCCn1c(SCC(=O)N2CCN(C(C)=O)CC2)nc2sc3c(c2c1=O)CCC3	KCNQ1 act 16, hERG rescue 25
O=C(C[C@@H]1C/C=C\CC[C@H](Cc2ccc(F)cc2)C(=O)OC[C@@H]2CCCN2C1=O)N[C@H](CO)Cc1ccccc1	none (no result: Kir21 inh, KCNQ1 act, KCNK9 inh, hERG rescue, KCNQ1 inh)
O=C(Nc1ccnn1C1CCN(C(=O)c2cccc(C(F)(F)F)c2)CC1)C1CC1	none
CCc1ccc(NC(=O)CCS(=O)(=O)c2ccc(Cl)cc2)cc1	none
Cc1onc(-c2c(Cl)cccc2Cl)c1C(=O)n1nnc2ccccc21	hERG rescue 4.8 (no result: KCNK3 inh)
COc1ccccc1/C=C/C(=O)c1cc(Br)ccc1OC(=O)c1ccco1	hERG rescue 5.0
C#C[C@]1(O)CC[C@H]2[C@@H]3CCc4cc(O)ccc4[C@H]3CC[C@@]21C	KCNQ1 act 9
CS(=O)(=O)N(CC(O)Cn1c2ccccc2c2ccccc21)c1ccccc1 (centres undefined)	none
O=C(c1cccc(S(=O)(=O)N2CCc3ccccc32)c1)N1CCN(c2ccccc2)CC1	KCNK3 inh -8.9 (no result: Kir21 inh, KCNQ1 act, KCNK9 inh, hERG rescue, KCNQ1 inh)
Cc1ccc(CNC(=O)C2(NC(=O)Nc3ccc(C)cc3)CCCCC2)cc1	hERG rescue 4.6
Cc1ccc(NC(=O)CSCC(=O)Nc2ccccc2C(=O)N2CCCCC2)cc1	none
Nc1ncc(Br)cc1S(=O)(=O)NCCC(=O)NCCc1ccccc1	none
CCOc1ccc(NC(=O)CN(C)C(=O)c2c(-c3c(F)cccc3Cl)noc2C)cc1OCC	KCNQ1 act 8
CCOc1cc(N2CCOCC2)c(OCC)cc1NC(=O)CCC1CCCC1	hERG rescue 6.9
COc1cc2ccc3c(CCN(C)C)cc(OC)c(OC)c3c2cc1OC	none
Cc1ccc(-n2nc3c(N4CCC(C(=O)NCc5cccc(F)c5)CC4)nnc(C)c3c2C)cc1	none
O=C(Cc1coc2cc3c(cc12)CCC3)NCC1(N2CCCCC2)CCCCC1	Kir21 inh -4.66
O=C(CN1c2cccc3cccc(c23)S1(=O)=O)Nc1ccc(F)c(F)c1F	KCNK3 inh -9.4 (no result: Kir21 inh, KCNQ1 act, KCNK9 inh, hERG rescue, KCNQ1 inh)
O=C1C2C(c3cccc(/C=C/c4ccccc4)c3)CC=CC2C(c2ccc3ccccc3c2)N1Cc1ccccc1 (centres undefined)	none
C/C=C/c1ccc(OCCCCOc2c(OC)cccc2OC)c(OC)c1	none
CCOc1ccc(NS(=O)(=O)c2ccc(C(=O)NCC(c3ccc(OC)cc3)N3CCOCC3)cc2)cc1 (centres undefined)	none
C=CCNC(=S)NCC1COc2ccccc2O1 (centres undefined)	none
CN(CC(=O)Nc1ccc(Br)cc1)Cc1ccccc1	KCNK9 inh -6.8
CCC(C)n1c(=S)[nH]c2c(sc3ccc([N+](=O)[O-])cc32)c1=O (centres undefined)	hERG rescue 105
Cc1sc(-n2c(C)cc(/C=C3\SC(=S)NC3=O)c2C)c(C#N)c1C	KCNQ1 act 9
